Reference: ChEMBL document CHEMBL4024779, “Novel Terminal Bipheny-Based Diapophytoene Desaturases (CrtN) Inhibitors as Anti-MRSA/VISR/LRSA Agents with Reduced hERG Activity” (J Med Chem, 2018)
Activity calls are given as the source filed them. The calls are words filed in the database; no cut-off is given here.

Assays:
[1] = Tmax in Sprague-Dawley rat at 10 mg/kg, po administered as single dose by LC-MS/MS analysis; assay type: ADME, organism-based; conditions: in vivo
[2] = molecular target: T1, 4,4'-diapophytoene desaturase (4,4'-diaponeurosporene-forming) (Staphylococcus aureus (strain USA300)) (UniProt Q2FDU6); conditions: Staphylococcus aureus LAC, 1 uM
T1 sequence (whole entry): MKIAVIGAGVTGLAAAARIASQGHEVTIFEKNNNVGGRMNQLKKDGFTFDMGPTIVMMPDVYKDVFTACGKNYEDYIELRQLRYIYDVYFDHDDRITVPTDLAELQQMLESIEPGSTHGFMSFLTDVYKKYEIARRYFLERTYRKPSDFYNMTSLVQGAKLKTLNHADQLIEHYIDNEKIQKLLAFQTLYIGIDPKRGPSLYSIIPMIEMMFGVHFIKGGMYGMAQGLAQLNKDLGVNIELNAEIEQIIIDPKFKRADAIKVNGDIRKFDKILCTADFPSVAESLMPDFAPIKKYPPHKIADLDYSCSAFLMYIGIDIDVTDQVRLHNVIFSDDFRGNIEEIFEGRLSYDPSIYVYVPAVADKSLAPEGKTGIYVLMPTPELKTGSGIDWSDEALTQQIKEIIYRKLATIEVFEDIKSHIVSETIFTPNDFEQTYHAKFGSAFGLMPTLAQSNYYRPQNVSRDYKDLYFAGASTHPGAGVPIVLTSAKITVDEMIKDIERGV

[3] = molecular target: T2, Cytochrome P450 3A4 (Homo sapiens, UniProt P08684); assay: Inhibition of CYP3A4 in human liver microsomes using midazolam as substrate upto 10 uM after 5 mins in presence of NADPH by LC-MS/MS analysis; assay type: ADME
T2 sequence (P08684 whole entry): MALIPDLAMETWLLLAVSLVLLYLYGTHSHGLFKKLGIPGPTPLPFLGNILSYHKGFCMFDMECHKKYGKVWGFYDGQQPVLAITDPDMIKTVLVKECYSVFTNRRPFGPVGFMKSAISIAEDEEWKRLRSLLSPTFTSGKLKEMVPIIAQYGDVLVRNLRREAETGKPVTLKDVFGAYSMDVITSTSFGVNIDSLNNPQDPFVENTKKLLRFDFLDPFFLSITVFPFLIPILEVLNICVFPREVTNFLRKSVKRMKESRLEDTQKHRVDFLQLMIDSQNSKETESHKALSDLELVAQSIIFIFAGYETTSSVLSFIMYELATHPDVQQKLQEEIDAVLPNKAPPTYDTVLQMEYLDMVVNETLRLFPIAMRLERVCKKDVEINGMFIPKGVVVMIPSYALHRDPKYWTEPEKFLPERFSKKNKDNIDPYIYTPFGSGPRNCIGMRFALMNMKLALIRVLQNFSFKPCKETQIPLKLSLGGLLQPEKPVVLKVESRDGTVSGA

[4] = molecular target: T2, Cytochrome P450 3A4; assay: Inhibition of CYP3A4 in human liver microsomes using testosterone as substrate upto 10 uM after 5 mins in presence of NADPH by LC-MS/MS analysis; assay type: ADME
[5] = Oral bioavailability in Sprague-Dawley rat at 10 mg/kg administered as single dose by LC-MS/MS analysis; assay type: ADME, organism-based; conditions: in vivo
[6] = Half life in mouse at 10 mg/kg, po administered as single dose by LC-MS/MS analysis; assay type: ADME, organism-based; conditions: in vivo
[7] = Cmax in mouse at 2 mg/kg, iv administered as single dose by LC-MS/MS analysis; assay type: ADME, organism-based; parameters: dose 2 mg/kg, route intravenous; conditions: in vivo
[8] = Half life in mouse at 2 mg/kg, iv administered as single dose by LC-MS/MS analysis; assay type: ADME, organism-based; conditions: in vivo
[9] = tested on: Staphylococcus aureus; assay: In vivo anti-virulence activity against Staphylococcus aureus Newman in mouse lethal infection model assessed as host survival rate at 0.1 mg bid for 3.5 days administered intraperitoneally 6 hrs post infection and measured on day 8; assay type: functional
Method in brief: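 In a lethal sepsis model, mice (n=15) were challenged with 2 × 10^8 CFU S. aureus Newman. Animal survival was recorded daily through day 8.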

[10] = molecular target: T3, 4,4'-diapophytoene desaturase (4,4'-diaponeurosporene-forming) (Staphylococcus aureus (strain Mu50 / ATCC 700699)) (UniProt Q99R76); conditions: Staphylococcus aureus subsp. aureus Mu50; 1 uM
T3 sequence (whole entry): T1 sequence (whole entry)

[11] = tested on: Rattus norvegicus; assay: Toxicity in Sprague-Dawley rat at 60 to 1000 mg/kg, po administered as single dose assessed as changes in food consumption measured during 2 weeks post administration; assay type: organism-based; conditions: in vivo, 336 h
Method in brief: (§1)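 Rats, 30 in total, randomised into three groups. Each received a single oral dose of 60, 250 or 1000 mg/kg on day 1. Poisoning symptoms, mortality, behaviour, water and food consumption and body weight monitored immediately and over 2 weeks.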

[12] = tested on: Staphylococcus aureus; assay: In vivo anti-virulence activity against Staphylococcus aureus Newman infected in BALB/c mouse model assessed as reduction in bacterial load in kidney at 0.2 mg bid for 3.5 days administered orally 6 hrs post infection by serial dilution method relative to control; assay type: functional; parameters: scale not given: the % may be the effect or the level left
Method in brief: (§2)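 Mice got 3.1 × 10^7 CFU S. aureus Newman by retro-orbital injection. Oral compound was given b.i.d. for 3.5 d, starting 6 h after infection. […] Log10 CFU was counted per kidney and per heart.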

[13] = tested on: Rattus norvegicus; assay: Toxicity in Sprague-Dawley rat at 60 to 1000 mg/kg, po administered as single dose assessed as poisoning symptoms measured during 2 weeks post administration; assay type: organism-based; conditions: in vivo, 336 h; method in brief: as §1
[14] = tested on: Pseudomonas aeruginosa; assay: Antibacterial activity against Pseudomonas aeruginosa after 24 hrs by broth dilution method; assay type: functional
[15] = Inhibition of CrtN in methicillin-resistant Staphylococcus aureus LRSA202 assessed as reduction in staphyloxanthin levels after 48 hrs by spectrophotometric method-based pigment inhibition assay
[16] = tested on: Staphylococcus aureus; assay: In vivo anti-virulence activity against Staphylococcus aureus Newman infected in BALB/c mouse model assessed as reduction in bacterial load in heart at 0.4 mg bid for 3.5 days administered orally 6 hrs post infection by serial dilution method relative to control; assay type: functional, organism-based; method in brief: as §2
[17] = tested on: Enterococcus faecium; assay: Antibacterial activity against Enterococcus faecium after 24 hrs by broth dilution method; assay type: functional
[18] = AUC (0 to 24 hrs) in Sprague-Dawley rat at 10 mg/kg, po administered as single dose by LC-MS/MS analysis; assay type: ADME, organism-based; parameters: time < 24 hr, dose 10 mg/kg, route oral; conditions: in vivo
[19] = Cmax in Sprague-Dawley rat at 5 mg/kg, iv administered as single dose by LC-MS/MS analysis; assay type: ADME, organism-based; parameters: dose 5 mg/kg, route intravenous; conditions: in vivo
[20] = tested on: Staphylococcus aureus; assay: In vivo anti-virulence activity against Staphylococcus aureus Newman infected in BALB/c mouse model assessed as reduction in bacterial load in kidney at 0.4 mg bid for 3.5 days administered orally 6 hrs post infection by serial dilution method relative to control; assay type: functional; parameters: scale not given: the % may be the effect or the level left; method in brief: as §2
[21] = Inhibition of CrtN in methicillin-resistant Staphylococcus aureus NRS70 assessed as reduction in staphyloxanthin levels after 48 hrs by spectrophotometric method-based pigment inhibition assay
[22] = AUC (0 to infinity) in mouse at 10 mg/kg, po administered as single dose by LC-MS/MS analysis; assay type: ADME, organism-based; parameters: dose 10 mg/kg, time infinity, route oral; conditions: in vivo
[23] = tested on: Staphylococcus aureus; assay: In vivo anti-virulence activity against methicillin-resistant Staphylococcus aureus LRSA56 infected in BALB/c mouse model assessed as reduction in bacterial load in heart at 0.1 mg bid for 3.5 days administered intraperitoneally 6 hrs post infection by serial dilution method relative to linezolid; assay type: functional; parameters: scale not given: the % may be the effect or the level left
Method in brief: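 Mice were infected by retro-orbital injection with LRSA56 (5.0 × 10^7 CFU) or LRSA202 (7.0 × 10^7 CFU). Compound was given intraperitoneally 6 h after infection. […] Log10 CFU was counted in kidneys and hearts, with groups compared by two-tailed Mann-Whitney test.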

[24] = Half life in Sprague-Dawley rat at 10 mg/kg, po administered as single dose by LC-MS/MS analysis; assay type: ADME, organism-based; conditions: in vivo
[25] = Tmax in mouse at 10 mg/kg, po administered as single dose by LC-MS/MS analysis; assay type: ADME, organism-based; conditions: in vivo
[26] = AUC (0 to infinity) in Sprague-Dawley rat at 10 mg/kg, po administered as single dose by LC-MS/MS analysis; assay type: ADME, organism-based; parameters: dose 10 mg/kg, route oral, time infinity; conditions: in vivo
[27] = molecular target: Voltage-gated inwardly rectifying potassium channel KCNH2 (Homo sapiens, UniProt Q12809); assay: Inhibition of human ERG expressed in CHO cells at -80 mV holding potential after 3 mins by QPatch test; assay type: cell-based
Chain of Voltage-gated inwardly rectifying potassium channel KCNH2 (Q12809 whole entry): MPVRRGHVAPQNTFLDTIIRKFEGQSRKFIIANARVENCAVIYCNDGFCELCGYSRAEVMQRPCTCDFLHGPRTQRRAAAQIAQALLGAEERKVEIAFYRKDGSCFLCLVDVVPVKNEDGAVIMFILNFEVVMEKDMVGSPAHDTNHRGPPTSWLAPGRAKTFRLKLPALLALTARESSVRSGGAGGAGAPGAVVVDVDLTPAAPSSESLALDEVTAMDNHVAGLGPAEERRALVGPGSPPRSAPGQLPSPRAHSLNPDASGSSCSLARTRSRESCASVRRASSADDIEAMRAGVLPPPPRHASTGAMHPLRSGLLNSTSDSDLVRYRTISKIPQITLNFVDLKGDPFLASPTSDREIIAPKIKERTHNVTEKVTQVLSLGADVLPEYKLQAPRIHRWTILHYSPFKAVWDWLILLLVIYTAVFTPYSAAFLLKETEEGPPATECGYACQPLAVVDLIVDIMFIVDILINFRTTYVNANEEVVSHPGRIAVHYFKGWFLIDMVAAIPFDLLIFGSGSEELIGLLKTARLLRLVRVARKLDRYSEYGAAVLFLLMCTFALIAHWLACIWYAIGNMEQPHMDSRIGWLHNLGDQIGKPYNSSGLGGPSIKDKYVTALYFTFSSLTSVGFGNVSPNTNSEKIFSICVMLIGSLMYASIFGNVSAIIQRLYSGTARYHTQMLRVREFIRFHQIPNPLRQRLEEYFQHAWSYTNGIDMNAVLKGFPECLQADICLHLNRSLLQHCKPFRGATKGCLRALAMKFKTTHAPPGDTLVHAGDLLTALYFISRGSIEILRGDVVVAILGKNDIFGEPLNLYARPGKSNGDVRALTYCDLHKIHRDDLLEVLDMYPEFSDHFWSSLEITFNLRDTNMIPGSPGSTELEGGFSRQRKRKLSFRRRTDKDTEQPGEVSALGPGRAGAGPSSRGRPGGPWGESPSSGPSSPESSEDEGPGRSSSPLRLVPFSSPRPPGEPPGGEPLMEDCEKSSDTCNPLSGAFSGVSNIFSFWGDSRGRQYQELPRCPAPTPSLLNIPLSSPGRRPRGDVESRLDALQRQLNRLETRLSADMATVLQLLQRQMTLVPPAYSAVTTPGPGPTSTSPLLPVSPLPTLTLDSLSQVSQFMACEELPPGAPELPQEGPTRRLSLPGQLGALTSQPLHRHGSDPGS

## CN(C/C=C/c1ccc(-c2ccccc2)cc1)Cc1coc2ccccc12.Cl
[1]
  Tmax: 2 h
[2]
  Survival: 0.7%
[3]
  IC50: > 10000 nM
[4]
  IC50: > 10000 nM
[5]
  bioavailability: 16.3%
[6]
  half-life: 3.35 h
[7]
  Cmax: 2.23 µg/mL
[8]
  half-life: 2.05 h
[9]
  Survival: >70%
[10]
  Survival: 0.4%
[11]
  Activity: Non-Toxic
[12]
  Activity: 90%
[13]
  Activity: Non-Toxic
[14]
  MIC: > 500 mg/L
[15]
  IC50: 1.6 nM
[16]
  Activity: inactive
[17]
  MIC: > 500 mg/L
[18]
  AUC(0-t) at 24 h: 0.899 µg·h/mL
[19]
  Cmax: 4.61 µg/mL
[20]
  Activity: 90%
[21]
  IC50: 1.7 nM
[22]
  AUC(0-inf): 4.56 µg·h/mL
[23]
  Activity: >71.8%
[24]
  half-life: 1.29 h
[25]
  Tmax: 2 h
[26]
  AUC(0-inf): 0.93 µg·h/mL

## CN(C/C=C/c1ccc(-c2ccccc2)cc1)Cc1cccc2cc[nH]c12.Cl
[27]
  IC50: > 40000 nM
